We go through two compounds from ChEMBL document CHEMBL3102735, “Enhancing the pharmacodynamic profile of a class of selective COX-2 inhibiting nitric oxide donors” (Bioorg Med Chem, 2014).

Experiment [1] deals with Mus musculus. Description: Antihyperalgesic activity in Swiss albino mouse assessed as reduction in carrageenan-induced inflammation at 10 mg/kg, po after 90 mins relative to control. Type of experiment: functional. Further details: scale not given: the % may be the effect or the level left.
In experiment [2] the test system is Mus musculus. Description: Analgesic activity in po dosed Swiss albino mouse assessed as reduction of acetic acid-induced writhing measured every 10 mins after 5 mins of administration. Type of experiment: functional, organism-based. In outline:
(§1)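 Male Swiss albino mice (23–25 g), compound given orally in CMC vehicle; writhing induced by 0.6% acetic acid (10 mL/kg) ip. Stretching movements counted for 10 min, starting 5 min after administration; percent reduction versus CMC-treated animals.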

In experiment [3] the test system is Mus musculus. Description: Antihyperalgesic activity in Swiss albino mouse assessed as reduction in carrageenan-induced inflammation at 10 mg/kg, po after 60 mins relative to control. The format is functional. Further details: scale not given: the % may be the effect or the level left.
Experiment [4] relates to Mus musculus. In words: Antihyperalgesic activity in Swiss albino mouse assessed as reduction in carrageenan-induced inflammation at 10 mg/kg, po after 120 mins relative to control. Further details: scale not given: the % may be the effect or the level left. The format is functional.
Experiment [5] relates to Mus musculus. Description: Analgesic activity in Swiss albino mouse assessed as reduction of acetic acid-induced writhing at 10 mg/kg, po measured every 10 mins after 5 mins of administration relative to control. On the set-up: scale not given: the % may be the effect or the level left. Type of experiment: functional. A digest of the protocol: as §1
A general note: Writhing tests count abdominal constrictions after an irritant is injected.

Experiment [6] relates to Mus musculus. Description: Antiinflammatory activity in Swiss albino mouse assessed as reduction in carrageenan-induced paw edema at 10 mg/kg, po relative to control. The format is functional. On the set-up: scale not given: the % may be the effect or the level left. A digest of the protocol: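 Intraplantar carrageenan, compound po in CMC; volume of right hind paw measured 4 h after carrageenan injection and compared with saline/carrageenan-treated controls; percent oedema reduction.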

Experiment [7] deals with Mus musculus. In words: Antihyperalgesic activity in Swiss albino mouse assessed as reduction in carrageenan-induced inflammation at 10 mg/kg, po after 30 mins relative to control. Further details: scale not given: the % may be the effect or the level left. Type of experiment: functional.
Experiment [8] deals with Thoracic aorta. Description: Ex vivo vasorelaxant activity in Wistar rat endothelium thoracic aortic ring assessed as reduction of KCl-induced contraction in presence of guanylate cyclase inhibitor ODQ. Type of experiment: functional. A digest of the protocol: (§2)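 Endothelium-denuded thoracic aortic rings from male Wistar rats (250–350 g) in oxygenated Tyrode-type buffer at 37 °C, isometric tension recording. Rings precontracted with 30 mM KCl, then 3-fold increasing compound concentrations (1 nM–10 µM) added, also with 1 µM ODQ preincubated. Emax as % of KCl tone; pIC50; mean ± SE of 6–10 experiments.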

In experiment [9] the test system is Liver. In words: Induction of nitric oxide production in Wistar rat liver homogenate assessed as nitrate level at 1 mM after 1 to 150 mins. Type of experiment: functional, tissue-based.
Experiment [10] concerns Liver. Description: Induction of nitric oxide production in Wistar rat liver homogenate assessed as nitrate level at 1 mM. Type of experiment: functional, tissue-based. The following applies: TDE = time-dependent effect.
Experiment [11] has as its system Thoracic aorta. In words: Ex vivo vasorelaxant activity in Wistar rat endothelium thoracic aortic ring assessed as reduction of KCl-induced contraction at 0.001 uM to 10 uM relative to control. The format is functional. In outline: as §2
Experiment [12] deals with Liver. Description: Induction of nitric oxide production in Wistar rat liver homogenate assessed as NOx level at 1 mM after 1 to 150 mins. Type of experiment: functional, tissue-based.
Experiment [13] relates to Thoracic aorta. Description: Ex vivo vasorelaxant activity in Wistar rat endothelium thoracic aortic ring assessed as reduction of KCl-induced contraction. Type of experiment: functional, tissue-based. In outline:
as §2

Experiment [14] relates to Liver. Description: Induction of nitric oxide production in Wistar rat liver homogenate assessed as nitrite level at 1 mM after 1 to 150 mins. Type of experiment: functional, tissue-based.
Experiment [15] relates to Liver. In words: Induction of nitric oxide production in Wistar rat liver homogenate assessed as nitrite level at 1 mM. The format is functional, tissue-based. The following applies: TDE = time-dependent effect.
The test system of experiment [16] is Liver. In words: Induction of nitric oxide production in Wistar rat liver homogenate assessed as NOx level at 1 mM. The format is functional, tissue-based. Particulars: TDE = time-dependent effect.

Activity calls are given as the source filed them. The rule behind the calls is not given here.

Turning to `Cc1ccc(-c2cc(C(F)(F)F)nn2-c2ccc(S(N)(=O)=O)cc2)cc1` [CELECOXIB], the Activity is 56% in the experiment on Mus musculus [1]; “Dose-dependent effect” in the experiment with Mus musculus [2]; 75% with Mus musculus [3]; 39% in the experiment on Mus musculus [4]; 59% in the experiment on Mus musculus [5]; 17% in the experiment on Mus musculus [6]. Besides, the Activity with Mus musculus [7] stood at 45%.

In the case of `COc1ccc2cc([C@H](C)C(=O)OCCCCO[N+](=O)[O-])ccc2c1` [NAPROXCINOD], the result with Thoracic aorta [8] was inactive. Besides, the Activity in the experiment with Liver [9] is 340 µM; in the experiment on Liver [10], “tde”; in the experiment on Liver [12], 368 µM; in the experiment on Liver [14], 27.6 µM; in the experiment on Liver [15], “tde”; with Liver [16] it was “tde”. Further, the Emax (in general, the maximal effect, on the per cent scale that the assay sets) with Thoracic aorta [11] was 68%. In the experiment on Thoracic aorta [13], the IC50 – broadly, the concentration that gives 50% inhibition – is 468 nM.
